# Assay outcomes deposited in PubChem BioAssay by several laboratories.
# Only some compounds are listed: those with a hit (about 2% of all), similar ones and a draw of the others.
# Dynein transport: dynein cargo transport inhibition. hit rate 0.47% among 220,000. 3617.4 mouse cells, GR-EGFP nuclear translocation imaging; test concentration mostly 20 µM; stimulated with dexamethasone, 1 µM; stronger effect = lower value. z-score, hits read low;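 active = plate z-score of nuclear minus cytoplasmic receptor signal below a set negative limit, without overly bright fluorescence or cell loss, cut at about -3.5 in these data, passing the limit was not always enough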;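 note: z-score of nuclear minus cytoplasmic ring GR-EGFP intensity difference per well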
#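 Schedule: 48 h induction, then 1 h compound, then 30 min agonist, 37 °C. Buffer or medium: tetracycline-free induction medium containing charcoal-stripped FBS. Reagent: 1.0 µM final dexamethasone stimulus. Evaluation: nuclear versus cytoplasmic GR-EGFP signal, averaged per well. Signal: high-content fluorescence imaging after fixation.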
# Insulin prom up: MIN6 insulin promoter up-regulation. MIN6 insulin promoter-GFP reporter, high-content imaging; stronger effect = higher value. z-score at 5 µM. hit rate 0.3% among 190,000. AID 1625;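 active = z-score above 3 at 5 µM with at least 500 cells counted in the well; inconclusive = wells under 500 cells, flagged as cytotoxic or low count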
# Furin inhibitor: blocks human furin protease activity; P09958; purified furin, fluorogenic substrate cleavage; inhibition, % at 20 µM or 30 µM; hit rate 0.061% among 220,000; in the data active = inhibition above about 25%
# Target sequence (P09958 108-714 limits assumed): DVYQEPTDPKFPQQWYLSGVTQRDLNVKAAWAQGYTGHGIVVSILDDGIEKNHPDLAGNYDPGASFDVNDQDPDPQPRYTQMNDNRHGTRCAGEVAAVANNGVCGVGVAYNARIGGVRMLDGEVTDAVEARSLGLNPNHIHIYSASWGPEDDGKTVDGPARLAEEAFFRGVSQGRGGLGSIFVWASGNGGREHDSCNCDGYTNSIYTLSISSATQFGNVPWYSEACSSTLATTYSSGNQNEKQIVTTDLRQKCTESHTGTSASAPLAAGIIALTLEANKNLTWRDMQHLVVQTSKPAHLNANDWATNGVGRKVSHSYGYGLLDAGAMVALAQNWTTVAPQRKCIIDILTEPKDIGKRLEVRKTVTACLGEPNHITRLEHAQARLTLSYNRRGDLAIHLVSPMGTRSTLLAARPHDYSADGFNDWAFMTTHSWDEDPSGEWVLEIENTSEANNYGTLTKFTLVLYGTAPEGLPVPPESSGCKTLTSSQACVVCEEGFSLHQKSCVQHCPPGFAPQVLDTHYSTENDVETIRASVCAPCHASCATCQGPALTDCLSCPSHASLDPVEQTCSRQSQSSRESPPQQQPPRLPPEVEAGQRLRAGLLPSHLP
# HSV replic up: HSV replication enhancement; HSV replication augmentation in cells, fold increase; maximum fold increase; hit rate 0.005% among 220,000; in the data active = maximum fold increase above about 1.5; inconclusive = no clear call, values can overlap the other calls; tested in PC3 cells
# Autophagy HCS: alters autophagy in cells. MEF GFP-LC3 puncta imaging; test concentration mostly 10 µM. calls only at 10 µM (by protocol). hit rate 0.98% among 190,000. AID 463193;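 active = percentage of spot-positive cells more than 3 SD above its plate mean, without a fluorescence outlier flag or 80% toxicity; inconclusive = no clear call, values can overlap the other calls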
# Insulin prom inh: TRM-6 insulin promoter activity inhibition | TRM-6 cells, insulin promoter-eGFP reporter, imaging; reporter expression induced with tamoxifen | inhibition, % at 2 µM | hit rate 0.9% among 130,000;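 active = inhibition above the mean plus 3 SD, with well images judged a real hit on visual review, cut at about 60% in these data, passing the limit was not always enough; inconclusive = inhibition over the cutoff but images rejected on review; inactive = inhibition not above the cutoff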
# Dynein confirm: dynein cargo transport inhibition, confirmation. AID 463116. 3617.4 GR-EGFP nuclear translocation imaging, dexamethasone-induced. calls only at 20 µM. shares compounds with Dynein transport. hit rate 69% among 1,000;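 active = inhibition of receptor movement into the nucleus at or above a set limit in both runs, with normal cell brightness and cell count; inconclusive = limit reached in only one run, brightness and count normal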;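 note: dexamethasone at 1 µM final in well for 30 min; nuclear minus cytoplasmic GR-EGFP mean intensity difference in channel 2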
# Hits are given with their value; - = inactive; ? = inconclusive; . = not tested or not shown; + = active, no number.
SMILES,Dynein transport,Insulin prom up,Furin inhibitor,HSV replic up,Autophagy HCS,Insulin prom inh,Dynein confirm
COc1ccc(Cn2c(C)ccc2C)cc1,-,-,-,-,-,-,.
CN(C)S(=O)(=O)c1cccc(NC(=O)CSc2nnnn2-c2ccccc2)c1,-,-,-,-,.,.,.
COc1cc(/C=C2/C(=O)c3cccc([N+](=O)[O-])c3C2=O)c(Br)cc1O,-3.5,-,-,-,-,-,-
COC(=O)C1=C(C(C)=O)C(c2ccc(C)cc2)n2nnnc2N1 (stereo not given),-,-,-,-,-,-,.
Nc1nc(Cl)c(C=O)c(N2CCCCC2)n1,-,-,-,-,-,-,.
Cc1ccc2nc(/C(C#N)=C\c3ccc(N4CCOCC4)o3)[nH]c2c1,-,.,-,?,?,-,+
O=S(=O)(c1ccccc1)c1ncc(C(F)(F)F)cc1Cl,-6.4,-,-,-,-,-,+
COc1cccc(C(=O)Nc2ccc(NC(C)=O)cc2)c1,-,.,-,-,-,.,.
O=C(Oc1oc(-c2ccco2)nc1C=Nc1ccccc1)c1ccoc1,-4,-,-,-,-,.,+
O=C(NCc1nc(-c2ccc(C(F)(F)F)cc2)no1)Nc1ccc(OC(F)(F)F)cc1,-,-,-,-,.,.,.
CC1=NOC(=O)/C1=C\c1ccc(-c2ccc(Br)cc2)o1,-4.1,.,-,-,-,-,?
Cc1ccc(C2=NOC(=O)/C2=C\c2ccc(C)o2)cc1,-5.7,-,-,-,.,.,+
CN(C(=O)COC(=O)c1nc(-c2ccccc2)n(-c2ccccc2)n1)C1CCS(=O)(=O)C1 (stereo not given),-,-,-,-,-,-,.
N=c1oc2c3c4c(cc2cc1C(=O)Nc1ccccc1)CCCN4CCC3,-4.61,.,-,?,-,-,+
CC(C)CNS(=O)(=O)c1ccc(CCC(=O)NCCC2=CCCCC2)cc1,-,-,-,-,-,-,.
CN1CCN(CC(O)COc2ccc(Cl)cc2)CC1 (stereo not given),-,.,-,-,-,-,.
CSCC(O)Cn1ncc2ccccc2c1=O (stereo not given),-,-,-,-,.,.,.
CC(=O)Nc1ccc(NC2=C(Cl)C(=O)c3ccccc3C2=O)cc1,-,?,-,-,-,-,.
COc1cccc(C(=O)C(C#N)=C(SC)SC)c1,-4.53,-,-,-,.,.,+
CCc1ccc(CN(C)C(=O)CCc2nc3ccccc3n(-c3ccc(OC)cc3)c2=O)cc1,-,-,-,-,-,.,.
COc1cc(NS(=O)(=O)c2ccc(N/C=C\C(=O)c3ccc(F)cc3)cc2)nc(OC)n1,-,-,-,-,-,-,.
Cc1noc(C)c1CSc1nc2ccccc2[nH]1,-,-,-,-,-,-,.
CSC(SC)=C(C#N)C(=O)c1ccccc1,-4.79,-,-,-,.,.,+
COc1cccc(/C=C/C(=O)c2cccc([N+](=O)[O-])c2)c1OC,-5.3,-,-,-,+,.,+
CC1=CS(=O)(=O)CC1SC(=S)N(C)C1CCS(=O)(=O)C1 (stereo not given),-,-,-,-,-,.,.
SMILES,Dynein transport,Insulin prom up,Furin inhibitor,HSV replic up,Autophagy HCS,Insulin prom inh,Dynein confirm
Cc1ccc(-c2nc3cnccn3c2Nc2ccccc2)o1,-3.9,-,-,-,-,.,-
N#Cc1c(Cl)c(Cl)c2nnc(-c3ccc(Br)cc3)n2c1Cl,-6.3,-,-,-,-,.,+
CCOC(=O)C(=Cc1cc(=O)c(OC)co1)C(=O)OCC,-4,?,-,-,-,-,+
CCCN(CCC)C(=O)c1cc([N+](=O)[O-])cc2c1-c1ccc([N+](=O)[O-])cc1C2=C(C#N)C#N,-4.62,-,-,-,.,.,+
C=CCOc1ccc(C2NC(=S)NC3=C2CCc2ccccc23)cc1 (stereo not given),-,-,-,-,.,.,.
Cc1c(C(=O)Cc2ccccc2)n(C)c2ccccc12,-,-,-,-,-,.,.
Cc1ccc2cc(C(c3nnnn3CC3CCCO3)N3CCCC4(CCCCC4)C3)c(=O)[nH]c2c1 (stereo not given),-,.,-,.,-,-,.
CC(C)N(Cc1ccccc1)C(=O)CCc1ccccc1,-,-,-,-,-,-,.
Cc1ccc(C(=O)Oc2oc(-c3ccco3)nc2C=Nc2ccc(Cl)cc2)cc1,-3.7,-,-,-,-,-,+
CCOC(=O)C1=C(CSc2nc(-c3ccncc3)ccc2C#N)OC(N)=C(C#N)C1c1ccc(OC)cc1 (stereo not given),-,-,-,-,-,-,-
CCC1(C)CC2(CCCN(CCC(=O)c3ccccc3)C2)CCO1 (stereo not given),-3.75,-,-,-,-,.,-
O=S(=O)(c1ccccc1)c1ncc(C(F)(F)F)cc1O,-,-,-,.,-,-,.
COc1ccc(-c2cc(C(F)(F)F)nc(S(=O)(=O)CCCC(=O)Nc3cccc(O)c3)n2)cc1OC,-5.65,-,-,-,-,.,+
NS(=O)(=O)c1ccc(NC2=CC(c3ccc([N+](=O)[O-])cc3)N(c3ccc(S(N)(=O)=O)cc3)C2=O)cc1 (stereo not given),-,-,-,-,.,.,.
C=CCc1c(O)c(CC)cc2c(C)cc(=O)oc12,-,.,-,-,.,.,.
O=C(O)CC1CCC(=C(Cl)Cl)C1 (stereo not given),-4.8,-,-,-,-,.,-
O=C(/C=C/NNC(=O)c1ccc(Cl)cc1)c1ccccc1,-6.2,-,-,-,-,.,+
Cc1ccc2c(n1)sc1c(-c3ccc(Br)cc3)c(C#N)c(N)nc12,-,-,-,-,-,-,.
O=C(Nc1nc2ccc(SC(F)F)cc2s1)c1ccc(NS(=O)(=O)c2ccc(F)c(F)c2)cc1,-,-,-,-,-,-,.
COc1ccc(-c2nc(-c3cccc([N+](=O)[O-])c3O)cc(=O)o2)cc1OC,-,-,-,-,-,-,.
CSS(=O)(=O)c1cccc2cccnc12,-,-,-,-,.,.,.
C=CCSc1nc2ccccc2n1C(=O)/C=C/c1cc(OC)c(OC)c(OC)c1,-6,.,-,.,-,-,+
CCS(=O)(=O)N1Cc2ccccc2CC1C(=O)OCC(=O)Nc1ccc(SC(F)F)cc1 (stereo not given),-,-,-,-,-,-,.
C=C(CC)C(=O)c1ccc(OCC(=O)O)c(Cl)c1Cl,-3.74,.,-,-,-,-,+
CS(=O)(=O)Nc1ccc(C(=O)Nc2ccc(S(=O)(=O)N3CCCC3)cc2)cc1,-,-,-,-,-,.,.
Cc1cc(S(=O)(=O)Nc2cc(C)c(O)c(C)c2)c(C)s1,-3.99,-,-,-,-,-,-
COc1ccc(C2CC(c3cccs3)=NN2c2ccc(C=O)cc2)cc1 (stereo not given),-,-,-,-,+,-,-
O=C(c1ccc(F)cc1)C(CN1CCOCC1)c1ccccc1 (stereo not given),-6.08,-,-,-,-,.,+
